The record followed here is publication PMC5553891 (Neurochemistry international, 2013).

The target of experiment [1] is T1, dSERT (Drosophila melanogaster, UniProt P51905).
T1 sequence (P51905 1-622): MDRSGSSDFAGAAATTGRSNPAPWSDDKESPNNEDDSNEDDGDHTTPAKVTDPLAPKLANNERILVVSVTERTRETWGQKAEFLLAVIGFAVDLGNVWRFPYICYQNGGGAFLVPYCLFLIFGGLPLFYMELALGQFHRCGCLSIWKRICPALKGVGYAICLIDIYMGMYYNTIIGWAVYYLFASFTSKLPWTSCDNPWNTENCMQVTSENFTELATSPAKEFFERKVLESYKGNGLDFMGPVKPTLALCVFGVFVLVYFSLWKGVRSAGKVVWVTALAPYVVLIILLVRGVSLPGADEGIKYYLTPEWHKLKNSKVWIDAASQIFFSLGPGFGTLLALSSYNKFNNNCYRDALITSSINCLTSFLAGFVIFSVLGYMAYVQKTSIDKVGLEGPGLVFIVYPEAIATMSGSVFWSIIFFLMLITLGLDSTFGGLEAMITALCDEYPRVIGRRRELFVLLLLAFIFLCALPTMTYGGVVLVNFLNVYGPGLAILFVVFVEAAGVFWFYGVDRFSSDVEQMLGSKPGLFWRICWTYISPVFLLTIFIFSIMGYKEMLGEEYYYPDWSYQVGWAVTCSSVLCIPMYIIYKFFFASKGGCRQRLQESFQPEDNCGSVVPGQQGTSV
The experiment can be described thus: inhibition of [3H]5-HT uptake in Xenopus oocytes. The class given is cell-based. Put shortly: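 Xenopus oocytes: defolliculated in collagenase A, kept at 18°C in supplemented ND96, injected with 50 ng dSERT cRNA, used 2–4 days later. Uptake ran 20 min in ND96 with 200 nM [3H]5-HT plus increasing competitor. Stopped by removal and six ND96 washes; SDS-solubilised at 60°C, 2 h; scintillation counted. Uninjected same-batch oocytes subtracted; normalised to no-drug control; one-site competition fit.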

Experiment [2] deals with T1, dSERT. The experiment can be described thus: two-electrode voltage clamp of 5-HT-induced current in Xenopus oocytes. It is filed as cell-based. The conditions noted are these: 10 μM 5-HT, ND96, −50 mV, room temperature. For orientation: Two-electrode voltage clamp is typically applied to oocytes expressing channels or transporters.
Where [3] appears, read: read-out: Ki (μM ± SEM) / dSERT, 200 nM [3H]5-HT, 20 min, ND96.

Structures are written as SMILES. Read-outs that look alike come from different tables or passages of the source.

In experiment [1], `C=C[C@H]1C[N@@]2CC[C@H]1C[C@@H]2[C@@H](O)c1ccnc2ccc(OC)cc12` [Quinidine] had a Ki of 1.8 ± 0.11 µM.
Same read-out and setting: in the case of `C=C[C@H]1C[N@@]2CC[C@H]1C[C@H]2[C@H](O)c1ccnc2ccc(OC)cc12` [Quinine] it was 102 ± 24 µM.
Take `CCN(CC)Cc1cc(Nc2ccnc3cc(Cl)ccc23)ccc1O` [Amodiaquin]: the “% inhibition of I5HT at 100 μM” value in experiment [2] is listed as “amodiaquin, which did not impact 5-HT uptake, was as affective as quinine”.
With `CCN(CC)CCCC(C)Nc1c2ccc(Cl)cc2nc2ccc(OC)cc12` (stereo not shown) [quinacrine], the “% inhibition of I5HT at 100 μM” value in experiment [2] is reported as “quinidine > cinchonine > quinacrine > chloroquine > quinine = amodiaquin = cinchonidine”.
In the case of `C=C[C@H]1C[N@@]2CC[C@H]1C[C@@H]2[C@@H](O)c1ccnc2ccccc12` [Cinchonine], in experiment [1] (setting [3]), the Ki turned out to be 6.4 ± 0.05 µM.
For `C=C[C@H]1CN2CC[C@H]1C[C@H]2[C@H](O)c1ccnc2ccccc12` [Cinchonidine], the Ki in experiment [1] (setting [3]) was determined as 330 ± 19 µM.
With `CCN(CC)CCCC(C)Nc1ccnc2cc(Cl)ccc12` (stereo not shown) [Chloroquine], the “% inhibition of I5HT at 100 μM” value in experiment [2] is “quinidine > cinchonine > quinacrine > chloroquine > quinine = amodiaquin = cinchonidine”.
